Results on five compounds are retold here after paper PMC3288198 (ACS Chemical Biology, 2011).

One series deals with HDAC1 (Homo sapiens, UniProt Q13547). The series can be described thus: HDAC deacetylase homogenous fluorescence assay, HDAC1. In kind it is biochemical. The method in brief: (§1)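 Baculovirus-expressed recombinant human enzyme (HDAC3 as HDAC3/N-CoR2 complex) incubated with serially diluted test compound over a 12-point titration. Substrate: acetylated AMC-K(Ac)GL. Deacetylated product cleaved by lysine peptidase to free MCA, read at ex 355/em 460 nm. Data normalised to control plate by plate. IC50 and SD from non-linear regression; Ki via Cheng-Prusoff, Ki = IC50/(1+[S]/Km).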

A further series has as its target HDAC2 (Homo sapiens, UniProt Q92769). The series can be described thus: HDAC deacetylase homogenous fluorescence assay, HDAC2. In kind it is biochemical. The settings on record: for Ki: read-out: HDAC2 Ki, converted from IC50 using Cheng-Prusoff equation. The method in brief: as §1
The next series deals with HDAC3/N-CoR2 (Homo sapiens, UniProt O15379). The series can be described thus: HDAC deacetylase homogenous fluorescence assay, HDAC3. The class given is biochemical. The procedure, abridged: as §1
A further series concerns the target HDAC4 (Homo sapiens, UniProt P56524). The series can be described thus: HDAC deacetylase homogenous fluorescence assay, HDAC4. In kind it is biochemical.
The next series concerns the target HDAC5 (Homo sapiens, UniProt Q9UQL6). The series can be described thus: HDAC deacetylase homogenous fluorescence assay, HDAC5. The class given is biochemical. The method in brief:
(§2)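 Recombinant human enzyme (HDAC5, 8, 9 baculovirus-expressed) incubated with serially diluted test compound over a 12-point titration. Substrate: trifluoroacetylated AMC-K(TFA)GL. Peptidase development releases MCA, read at ex 355/em 460 nm. Activity normalised to plate controls. IC50 and SD by non-linear regression; Ki by Cheng-Prusoff, Ki = IC50/(1+[S]/Km).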

The next series addresses T1, HDAC7 (Homo sapiens, UniProt Q8WUI4).
T1 sequence (Q8WUI4 1-952): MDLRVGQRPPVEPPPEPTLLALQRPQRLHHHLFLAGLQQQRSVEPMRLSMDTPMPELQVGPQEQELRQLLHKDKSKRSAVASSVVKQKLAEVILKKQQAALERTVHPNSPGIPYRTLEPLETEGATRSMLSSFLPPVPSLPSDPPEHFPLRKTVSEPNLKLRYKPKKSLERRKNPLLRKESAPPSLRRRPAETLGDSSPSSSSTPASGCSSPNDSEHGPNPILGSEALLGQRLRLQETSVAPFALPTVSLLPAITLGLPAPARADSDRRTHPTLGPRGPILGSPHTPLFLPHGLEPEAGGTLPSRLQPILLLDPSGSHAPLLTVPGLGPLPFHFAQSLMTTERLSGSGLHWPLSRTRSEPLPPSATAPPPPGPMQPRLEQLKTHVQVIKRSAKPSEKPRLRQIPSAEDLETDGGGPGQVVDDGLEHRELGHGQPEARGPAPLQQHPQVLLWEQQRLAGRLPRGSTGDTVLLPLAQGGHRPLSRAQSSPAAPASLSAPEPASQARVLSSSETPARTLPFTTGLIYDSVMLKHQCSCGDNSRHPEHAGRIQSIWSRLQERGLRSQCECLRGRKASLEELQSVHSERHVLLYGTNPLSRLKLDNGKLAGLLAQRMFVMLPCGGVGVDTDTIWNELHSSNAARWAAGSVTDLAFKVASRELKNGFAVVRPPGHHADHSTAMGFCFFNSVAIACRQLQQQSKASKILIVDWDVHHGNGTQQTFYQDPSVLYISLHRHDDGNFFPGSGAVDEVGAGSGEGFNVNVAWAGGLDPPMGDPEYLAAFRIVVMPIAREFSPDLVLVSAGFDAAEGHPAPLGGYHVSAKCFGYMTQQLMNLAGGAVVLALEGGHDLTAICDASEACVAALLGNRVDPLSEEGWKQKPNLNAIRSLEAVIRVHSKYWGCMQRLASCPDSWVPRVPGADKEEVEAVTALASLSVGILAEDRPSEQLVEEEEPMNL
The series can be described thus: HDAC deacetylase homogenous fluorescence assay, HDAC7. In kind it is biochemical.

Another series concerns the target T2, HDAC8 (Homo sapiens, UniProt Q9BY41).
T2 sequence (Q9BY41 1-377): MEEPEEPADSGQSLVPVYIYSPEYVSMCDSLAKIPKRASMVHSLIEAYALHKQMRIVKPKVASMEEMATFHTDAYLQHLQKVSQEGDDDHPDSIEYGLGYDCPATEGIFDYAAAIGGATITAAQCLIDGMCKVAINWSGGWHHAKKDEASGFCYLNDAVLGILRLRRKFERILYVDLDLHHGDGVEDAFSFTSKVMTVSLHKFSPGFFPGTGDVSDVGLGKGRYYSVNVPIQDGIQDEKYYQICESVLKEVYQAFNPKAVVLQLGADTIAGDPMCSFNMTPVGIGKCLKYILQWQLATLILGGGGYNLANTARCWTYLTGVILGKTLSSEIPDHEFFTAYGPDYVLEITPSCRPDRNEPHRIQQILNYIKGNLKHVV
The series can be described thus: HDAC deacetylase homogenous fluorescence assay, HDAC8. The class given is biochemical. The method in brief: as §2

The target of a further series is T3, HDAC11 (Homo sapiens, UniProt Q96DB2).
T3 sequence (Q96DB2 1-347): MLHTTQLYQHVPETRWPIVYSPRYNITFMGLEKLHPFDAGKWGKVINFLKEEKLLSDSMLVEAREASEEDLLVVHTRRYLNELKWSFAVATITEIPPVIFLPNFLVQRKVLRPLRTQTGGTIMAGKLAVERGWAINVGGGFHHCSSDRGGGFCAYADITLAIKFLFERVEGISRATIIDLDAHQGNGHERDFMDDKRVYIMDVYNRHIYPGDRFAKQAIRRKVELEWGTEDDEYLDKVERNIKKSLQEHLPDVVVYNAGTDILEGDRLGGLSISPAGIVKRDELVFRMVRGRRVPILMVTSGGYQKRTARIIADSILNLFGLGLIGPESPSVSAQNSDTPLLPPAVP
The series can be described thus: HDAC deacetylase homogenous fluorescence assay, HDAC11. The class given is biochemical.

Series [1] concerns non-proliferating PBMC (no mitogen stimulation). The series can be described thus: Viability of resting PBMC. The class given is cell-based, human.
A further series deals with acetylated tubulin. The series can be described thus: Western blot of acetylated tubulin in MV4-11 cells. In kind it is cell-based, human. The method in brief:
(§3)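 MV4-11 cells (10% heat-inactivated FBS, 37°C, 5% CO2) treated with test compound at a range of concentrations. Washed in cold HBSS and lysed 30 min in low-salt Tris pH 7.4 buffer with protease/phosphatase inhibitors and 1 μM TSA, then sonicated. LDS-denatured lysates run on 4–12% gradient gels. Probes: acetyl-H3, acetyl-H4, total H3, acetyl-α-tubulin, tubulin. HRP secondary, ECL read-out.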

Series [2] concerns acetylated histone H3 and H4. The series can be described thus: Western blot of acetylated histone H3/H4 in MV4-11 cells. The class given is cell-based, human. The method in brief:
as §3
On the technique in general: A western blot detects proteins with antibodies after separation by electrophoresis.

The next series relates to ubiquitinated protein. The series can be described thus: Western blot of total ubiquitinated protein in MV4-11 cells. In kind it is cell-based, human. The conditions noted are these: within 3 hr.
[3] abbreviates: read-out: HDAC1 IC50, 12 point titration, acetylated substrate.
The mark [4] stands for this setting: read-out: HDAC1 Ki, converted from IC50 using Cheng-Prusoff equation.
The mark [5] stands for this setting: read-out: HDAC2 IC50, 12 point titration, acetylated substrate.
Setting [6] is: read-out: HDAC3 IC50, 12 point titration, acetylated substrate.
[7] abbreviates: read-out: HDAC3 Ki, converted from IC50 using Cheng-Prusoff equation.
[8] abbreviates: read-out: HDAC4 IC50, 12 point titration, trifluoroacetylated substrate.
[9] abbreviates: read-out: HDAC4 Ki, converted from IC50 using Cheng-Prusoff equation.
Where [10] appears, read: read-out: HDAC5 IC50, 12 point titration, trifluoroacetylated substrate.
Setting [11] is: read-out: HDAC5 Ki, converted from IC50 using Cheng-Prusoff equation.
Setting [12] is: read-out: HDAC7 IC50, 12 point titration, trifluoroacetylated substrate.
[13] abbreviates: read-out: HDAC7 Ki, converted from IC50 using Cheng-Prusoff equation.
[14] abbreviates: read-out: HDAC8 IC50, 12 point titration, trifluoroacetylated substrate.
The mark [15] stands for this setting: read-out: HDAC8 Ki, converted from IC50 using Cheng-Prusoff equation.
The mark [16] stands for this setting: read-out: HDAC11 IC50, 12 point titration, trifluoroacetylated substrate.

Where two headings read alike, the source gives them in different places.

Chain of HDAC4 (P56524 whole entry): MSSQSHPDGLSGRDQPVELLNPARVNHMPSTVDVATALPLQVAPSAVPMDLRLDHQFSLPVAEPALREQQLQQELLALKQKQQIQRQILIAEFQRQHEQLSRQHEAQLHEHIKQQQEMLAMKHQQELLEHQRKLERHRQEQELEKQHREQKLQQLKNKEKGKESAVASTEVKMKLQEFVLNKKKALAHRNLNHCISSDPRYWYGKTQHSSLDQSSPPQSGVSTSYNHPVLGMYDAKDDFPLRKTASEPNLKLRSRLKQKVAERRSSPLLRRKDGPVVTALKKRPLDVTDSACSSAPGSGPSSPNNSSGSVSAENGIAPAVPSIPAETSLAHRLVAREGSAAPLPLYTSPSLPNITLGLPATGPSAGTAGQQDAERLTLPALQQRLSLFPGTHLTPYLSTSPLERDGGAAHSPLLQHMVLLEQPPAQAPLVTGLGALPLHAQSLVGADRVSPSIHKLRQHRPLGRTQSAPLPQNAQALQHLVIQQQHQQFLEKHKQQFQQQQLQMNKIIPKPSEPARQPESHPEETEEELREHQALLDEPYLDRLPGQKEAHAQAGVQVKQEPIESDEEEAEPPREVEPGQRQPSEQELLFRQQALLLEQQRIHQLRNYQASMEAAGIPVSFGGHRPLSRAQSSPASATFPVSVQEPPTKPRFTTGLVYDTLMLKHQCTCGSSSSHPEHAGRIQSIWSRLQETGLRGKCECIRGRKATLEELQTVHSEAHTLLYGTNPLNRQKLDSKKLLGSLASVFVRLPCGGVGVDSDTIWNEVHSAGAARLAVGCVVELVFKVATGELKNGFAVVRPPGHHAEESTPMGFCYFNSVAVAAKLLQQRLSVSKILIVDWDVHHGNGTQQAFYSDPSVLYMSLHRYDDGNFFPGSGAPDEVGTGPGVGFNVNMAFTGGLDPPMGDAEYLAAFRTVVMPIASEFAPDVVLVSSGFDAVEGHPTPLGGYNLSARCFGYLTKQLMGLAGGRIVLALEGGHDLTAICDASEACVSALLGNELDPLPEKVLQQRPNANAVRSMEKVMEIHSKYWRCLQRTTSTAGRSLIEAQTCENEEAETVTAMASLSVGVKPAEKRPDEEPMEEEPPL
Chain of HDAC2 (Q92769 whole entry): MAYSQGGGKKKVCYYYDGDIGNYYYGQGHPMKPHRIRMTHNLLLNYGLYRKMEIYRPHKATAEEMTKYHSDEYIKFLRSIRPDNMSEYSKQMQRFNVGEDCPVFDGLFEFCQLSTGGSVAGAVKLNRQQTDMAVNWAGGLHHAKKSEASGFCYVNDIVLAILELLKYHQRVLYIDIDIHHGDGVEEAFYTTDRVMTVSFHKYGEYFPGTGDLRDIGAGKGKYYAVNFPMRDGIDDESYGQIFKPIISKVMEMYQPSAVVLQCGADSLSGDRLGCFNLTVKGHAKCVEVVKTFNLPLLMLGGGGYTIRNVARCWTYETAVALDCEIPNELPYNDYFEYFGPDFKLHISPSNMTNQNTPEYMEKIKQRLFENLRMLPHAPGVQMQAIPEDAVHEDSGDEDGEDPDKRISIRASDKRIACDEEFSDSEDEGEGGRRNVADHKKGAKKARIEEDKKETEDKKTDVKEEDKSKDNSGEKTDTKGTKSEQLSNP
Chain of HDAC1 (Q13547 whole entry): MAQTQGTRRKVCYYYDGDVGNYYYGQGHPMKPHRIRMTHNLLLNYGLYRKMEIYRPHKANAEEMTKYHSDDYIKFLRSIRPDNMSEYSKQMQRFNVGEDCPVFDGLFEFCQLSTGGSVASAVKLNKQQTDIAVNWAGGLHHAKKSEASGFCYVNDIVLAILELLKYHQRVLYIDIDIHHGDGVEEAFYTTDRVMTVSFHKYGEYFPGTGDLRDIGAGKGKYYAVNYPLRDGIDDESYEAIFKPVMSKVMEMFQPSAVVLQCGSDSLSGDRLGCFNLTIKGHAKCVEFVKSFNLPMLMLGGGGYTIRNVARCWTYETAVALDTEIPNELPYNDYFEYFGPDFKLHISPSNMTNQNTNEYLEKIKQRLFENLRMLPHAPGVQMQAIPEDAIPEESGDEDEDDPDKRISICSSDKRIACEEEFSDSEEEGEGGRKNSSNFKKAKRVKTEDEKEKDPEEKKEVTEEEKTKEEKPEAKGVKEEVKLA
Chain of HDAC5 (Q9UQL6 whole entry): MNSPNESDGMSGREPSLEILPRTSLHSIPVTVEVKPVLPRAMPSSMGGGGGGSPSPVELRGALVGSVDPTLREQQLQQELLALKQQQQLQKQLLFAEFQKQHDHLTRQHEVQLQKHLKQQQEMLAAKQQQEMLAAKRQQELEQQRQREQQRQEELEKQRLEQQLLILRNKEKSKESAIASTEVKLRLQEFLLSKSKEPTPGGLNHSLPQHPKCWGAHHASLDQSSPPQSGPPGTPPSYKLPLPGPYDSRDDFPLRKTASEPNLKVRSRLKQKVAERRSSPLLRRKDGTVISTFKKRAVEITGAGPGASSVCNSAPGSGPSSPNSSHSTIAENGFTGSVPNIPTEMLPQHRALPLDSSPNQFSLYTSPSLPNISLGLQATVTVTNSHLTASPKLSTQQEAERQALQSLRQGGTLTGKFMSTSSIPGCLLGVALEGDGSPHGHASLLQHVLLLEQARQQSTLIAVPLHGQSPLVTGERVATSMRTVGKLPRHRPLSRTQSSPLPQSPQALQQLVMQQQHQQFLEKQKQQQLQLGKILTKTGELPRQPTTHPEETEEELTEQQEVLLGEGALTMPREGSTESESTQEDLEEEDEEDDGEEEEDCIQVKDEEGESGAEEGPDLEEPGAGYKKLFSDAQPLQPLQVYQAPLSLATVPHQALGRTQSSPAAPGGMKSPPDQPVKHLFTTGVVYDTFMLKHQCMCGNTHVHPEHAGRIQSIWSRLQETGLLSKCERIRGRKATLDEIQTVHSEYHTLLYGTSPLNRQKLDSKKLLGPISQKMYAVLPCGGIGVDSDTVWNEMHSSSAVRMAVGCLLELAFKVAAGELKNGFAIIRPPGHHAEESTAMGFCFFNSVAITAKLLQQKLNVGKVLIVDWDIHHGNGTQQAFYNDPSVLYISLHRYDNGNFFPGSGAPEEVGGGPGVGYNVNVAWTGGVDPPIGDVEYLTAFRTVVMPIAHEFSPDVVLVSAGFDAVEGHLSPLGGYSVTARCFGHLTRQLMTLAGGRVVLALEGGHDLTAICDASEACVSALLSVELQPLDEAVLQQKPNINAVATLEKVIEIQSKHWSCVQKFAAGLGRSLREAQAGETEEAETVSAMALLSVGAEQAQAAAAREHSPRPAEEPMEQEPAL
Chain of HDAC3/N-CoR2 (O15379 whole entry): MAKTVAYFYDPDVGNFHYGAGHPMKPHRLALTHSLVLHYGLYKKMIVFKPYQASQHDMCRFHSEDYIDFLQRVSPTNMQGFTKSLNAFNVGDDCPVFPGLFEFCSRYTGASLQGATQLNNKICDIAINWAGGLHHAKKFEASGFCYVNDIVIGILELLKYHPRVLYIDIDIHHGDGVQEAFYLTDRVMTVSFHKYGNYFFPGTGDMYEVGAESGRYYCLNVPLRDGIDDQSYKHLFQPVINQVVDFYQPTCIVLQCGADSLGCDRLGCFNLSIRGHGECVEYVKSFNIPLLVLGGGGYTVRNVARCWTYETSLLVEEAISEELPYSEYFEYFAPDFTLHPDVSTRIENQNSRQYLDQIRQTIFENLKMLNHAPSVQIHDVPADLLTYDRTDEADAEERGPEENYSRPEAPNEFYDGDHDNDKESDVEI
Chain of HDAC3/N-CoR2 (Q9Y618 395-489 partner limits assumed): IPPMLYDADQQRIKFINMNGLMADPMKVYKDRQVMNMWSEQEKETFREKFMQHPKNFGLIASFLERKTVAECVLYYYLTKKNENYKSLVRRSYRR

Usually IC50 stands for the concentration needed to halve the response being measured. As usually defined, the Ki is the equilibrium dissociation constant of an inhibitor or competing ligand from its target. As to `O=C1C(SCCO)=C(SCCO)C(=O)c2ccccc21` [NSC-95397, 2,3-bis[(2-Hydroxyethyl)thio]-1,4-naphthoquinone], the IC50 at HDAC1 was greater than 180 µM; at HDAC2, greater than 100 µM; against HDAC3/N-CoR2, greater than 100 µM; against HDAC4, 7.2 ± 2.8 µM; on HDAC5 it was 3.1 ± 0.2 µM; against HDAC7, 13.1 ± 4.3 µM. In addition, the IC50 at HDAC8 stood at 1.3 ± 0.1 µM; against HDAC11, 37.8 ± 1.4 µM. Besides, the Ki came out at 1.23 µM on HDAC4; 1.68 µM on HDAC5; 3.72 µM at HDAC7; 1.03 µM at HDAC8; 7.41 µM at HDAC11. The figures for the “effect on resting (non-proliferating) PBMC viability” value in series [1] and in [1] (listed as NSC) were “inactive” and “not affected”, respectively. In addition, in the series on acetylated tubulin, the “induction of acetylated tubulin” value is on record as “induces hyperacetylated tubulin”. Moreover, the “effect on acetylated histone H3/H4 levels” value in series [2] is “without an increase in acetylated histone levels”. Also, in the series with ubiquitinated protein, the “total ubiquitinated protein level” value is “increase in total ubiquitinated protein level”.
In the case of `NC(N)=Nc1ccc2[nH]c3c(c2c1)C[C@@]1(O)[C@H]2Cc4ccc(O)c5c4[C@@]1(CCN2CC1CC1)[C@H]3O5` [GNTI, guanidinyl-naltrindole di-trifluoroacetate], the IC50 was determined as 30.2 ± 7.3 µM on HDAC1 (setting [3]); 26.2 ± 7.6 µM at HDAC2 (setting [5]); 22.7 ± 3.1 µM on HDAC3/N-CoR2 (setting [6]); 13.4 ± 1.6 µM at HDAC4 (setting [8]); 0.7 ± 0.1 µM on HDAC5 (setting [10]); 18.9 ± 1 µM on HDAC7 (setting [12]). Moreover, the IC50 is 2 ± 0.4 µM at HDAC8 (setting [14]) and greater than 180 µM at HDAC11 (setting [16]). The Ki at HDAC1 (setting [4]) stood at 3.24 µM; on HDAC2, 1.48 µM; at HDAC3/N-CoR2 (setting [7]), 2.43 µM; at HDAC4 (setting [9]), 2.29 µM; at HDAC5 (setting [11]), 0.38 µM; on HDAC7 (setting [13]) it was 5.36 µM. In addition, the Ki at HDAC8 (setting [15]) came to 1.58 µM.
For the compound `O=c1c2ccccc2[se]n1-c1ccccc1` [Ebselen, 2-phenyl-1,2-benzisoselenazol-3(2H)-one], the IC50 turned out to be 1.5 ± 0.4 µM on HDAC1; 1.4 ± 0.3 µM on HDAC2; 2.1 ± 1.5 µM on HDAC3/N-CoR2; 1.2 ± 0.2 µM at HDAC4; 0.78 ± 0.1 µM at HDAC5; 10.9 ± 2.2 µM at HDAC7. Besides, the results for the IC50 at HDAC8 and against HDAC11 were 0.35 ± 0.2 µM and 22.5 ± 2.4 µM, respectively. The Ki on HDAC1 came out at 0.15 µM; at HDAC2, 0.08 µM; at HDAC3/N-CoR2 it was 0.23 µM; at HDAC4 it was 0.2 µM; at HDAC5, 0.42 µM; at HDAC7, 3.09 µM. At HDAC11, this compound yielded a Ki of 4.41 µM.
As to `OC[C@H]1O[C@H]([S-])[C@H](O)[C@@H](O)[C@@H]1O.[Au+]` [Aurothioglucose, 1-thio-D-glucopyronaose gold salt], the concentration for half-maximal inhibition (IC50) is 4.4 ± 1.1 µM at HDAC1 (setting [3]); greater than 180 µM on HDAC2 (setting [5]); 11.5 ± 3.2 µM at HDAC3/N-CoR2 (setting [6]); 4.1 ± 2.1 µM at HDAC4 (setting [8]); 0.72 ± 0.5 µM on HDAC5 (setting [10]); 22.4 ± 4.4 µM on HDAC7 (setting [12]). Besides, the IC50 at HDAC8 (setting [14]) was 1.4 ± 0.3 µM; at HDAC11 (setting [16]) it was greater than 180 µM. For the same compound, the Ki at HDAC1 (setting [4]) is 0.47 µM; at HDAC3/N-CoR2 (setting [7]), 1.23 µM; at HDAC4 (setting [9]) it was 0.7 µM; on HDAC5 (setting [11]), 0.39 µM; on HDAC7 (setting [13]), 6.35 µM; on HDAC8 (setting [15]), 1.11 µM.
With `COc1ccc2c(c1)CC[C@@H]1[C@@H]2CC[C@]2(C)[C@@H](NCCCCCCN3C(=O)C=CC3=O)CC[C@@H]12` [U-73122, 1-[6-[[(17beta)-3-methoxyestra-1,3,5([10])-trien-17-yl]amion]hexyl]-1H-pyrrole-2,5-dione], the IC50 was 38.4 ± 15.5 µM at HDAC1 (setting [3]); greater than 100 µM on HDAC2 (setting [5]); 6.2 ± 4 µM at HDAC3/N-CoR2 (setting [6]); 31.2 ± 0.2 µM at HDAC4 (setting [8]); 10.5 ± 7.4 µM on HDAC5 (setting [10]); greater than 180 µM at HDAC7 (setting [12]). Moreover, the results for the IC50 on HDAC8 (setting [14]) and on HDAC11 (setting [16]) were 10.9 ± 3.1 µM and greater than 180 µM, respectively. The Ki on HDAC1 (setting [4]) is 4.11 µM; at HDAC3/N-CoR2 (setting [7]), 0.66 µM; at HDAC4 (setting [9]), 5.33 µM; on HDAC5 (setting [11]) it was 5.68 µM; on HDAC8 (setting [15]) it was 8.63 µM.
